Reference: ChEMBL document CHEMBL1914459 (Bioorg Med Chem Lett, 2011)

Species: Homo sapiens
Assay: Selectivity ratio of IC50 for human recombinant aldose reductase 1 to IC50 for human CRTh2 receptor
Details: not given
Outline: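 Ratio of two IC50s from separate assays. […] ALR1 activity was followed at […] as NADPH oxidation, at 22 °C. All reagents except NADPH were preincubated 15 min before NADPH started the reaction. Initial linear rates were corrected for non-enzymatic NADPH oxidation, and % inhibition was taken against no-compound control.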

Structure (SMILES) | Ratio IC50
COc1cccc(S(=O)(=O)c2c(C)n(CC(=O)O)c3ccc(C)cc23)c1 | < 20
CC(=O)Nc1cccc2c1c(S(=O)(=O)c1ccc(Cl)cc1)c(C)n2CC(=O)O | 100

Molecular target: Aldo-keto reductase family 1 member B1 (Rattus norvegicus, UniProt P07943)
Assay: Inhibition of rat aldose reductase
Details: not given

Structure (SMILES) | IC50 [nM]
Cc1ccc2c(c1)c(Sc1ccccc1)c(C)n2CC(=O)O | 157

System: not listed separately
Assay: Lipophilicity, log D of the compound at pH 7.4
Details: buffer

Structure (SMILES) | logD
CNC(=O)c1cccc2c1c(Sc1ccc(Cl)cc1)c(C)n2CC(=O)O | -0.9
Cc1ccc2c(c1)c(Sc1ccccc1Cl)c(C)n2CC(=O)O | 1.7
Cc1c(Sc2ccc(Cl)cc2)c2c(C#N)c(Cl)ccc2n1CC(=O)O | 1.6
Cc1c(Oc2ccc(Cl)cc2)c2cc(F)ccc2n1CC(=O)O | 1.3
Cc1c(Sc2ccc(Cl)cc2)c2c(Cl)cccc2n1CC(=O)O | 2.2
Cc1c(Sc2ccc(Cl)cc2)c2ccc(Cl)cc2n1CC(=O)O | 2.5
CCN(C(C)=O)c1cccc2c1c(Sc1ccc(Cl)cc1)c(C)n2CC(=O)O | 1.6
Cc1ccc2c(c1)c(Sc1ccc(S(C)(=O)=O)cc1)c(C)n2CC(=O)O | -0.1
Cc1c(Oc2ccc(Cl)cc2)c2c(NS(C)(=O)=O)cccc2n1CC(=O)O | -1
Cc1ccc2c(c1)c(S(=O)(=O)c1ccc(Cl)cc1)c(C)n2CC(=O)O | 0.1
Cc1c(Sc2ccc(Cl)cc2)c2c(-c3cnccn3)cccc2n1CC(=O)O | 0
Cc1c(Sc2ccc(Cl)cc2)c2c(Cl)nccc2n1CC(=O)O | 0.9
Cc1ccc2c(c1)c(Sc1cccc(Cl)c1)c(C)n2CC(=O)O | 1.9
CC(=O)Nc1ccc2c(c1)c(Sc1ccc(Cl)cc1)c(C)n2CC(=O)O | 0.2
Cc1c(Sc2ccc(Cl)cc2)c2ccc(S(C)(=O)=O)cc2n1CC(=O)O | 0.8
CCS(=O)(=O)c1ccc(Oc2c(C)n(CC(=O)O)c3ccc(C(F)(F)F)cc23)cc1 | 0.3
Cc1c(Sc2ccc(Cl)cc2)c2cccc(Cl)c2n1CC(=O)O | 2
Cc1c(S(=O)(=O)c2ccc(Cl)cc2)c2c(NS(C)(=O)=O)cccc2n1CC(=O)O | -0.8
Cc1ccc2c(c1)c([S+]([O-])c1ccc(Cl)cc1)c(C)n2CC(=O)O (stereo unspecified) | 0.1
Cc1c(Sc2ccc(Cl)cc2)c2c(-c3ccccc3)cccc2n1CC(=O)O | 2.6
COc1cccc(S(=O)(=O)c2c(C)n(CC(=O)O)c3ccc(C)cc23)c1 | -0.4
CC(=O)Nc1cccc2c1c(S(=O)(=O)c1ccc(Cl)cc1)c(C)n2CC(=O)O | 0.4

Molecular target: T1, Prostaglandin D2 receptor 2 (Homo sapiens, UniProt Q9Y5Y4)
T1 sequence (Q9Y5Y4 whole entry): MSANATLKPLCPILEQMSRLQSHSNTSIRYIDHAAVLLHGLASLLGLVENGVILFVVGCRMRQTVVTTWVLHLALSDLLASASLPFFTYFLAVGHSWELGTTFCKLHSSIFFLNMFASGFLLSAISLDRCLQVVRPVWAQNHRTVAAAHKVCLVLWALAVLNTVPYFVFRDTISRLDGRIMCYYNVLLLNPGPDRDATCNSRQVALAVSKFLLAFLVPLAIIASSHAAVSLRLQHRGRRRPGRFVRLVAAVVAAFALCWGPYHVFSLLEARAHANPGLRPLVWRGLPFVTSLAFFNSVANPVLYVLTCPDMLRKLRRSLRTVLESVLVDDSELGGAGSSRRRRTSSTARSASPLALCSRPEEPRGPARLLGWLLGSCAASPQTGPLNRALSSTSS
Assay: Antagonist activity at human CRTh2 receptor expressed in HEK cells assessed as inhibition of PGD2-induced calcium flux
Format: functional, cell-based, HEK293
Details: not given

Structure (SMILES) | IC50 [nM]
Cc1ccc2c(c1)c(Sc1ccccc1)c(C)n2CC(=O)O | 25

Molecular target: Aldehyde reductase AKR1A1 (Homo sapiens)
Assay: Inhibition of human recombinant aldose reductase 1 after 15 mins by spectrophotometry analysis
Details: not given

Structure (SMILES) | IC50 [nM]
Cc1c(Sc2ccc(Cl)cc2)c2c(C#N)c(Cl)ccc2n1CC(=O)O | 2240
Cc1c(Sc2ccc(Cl)cc2)c2c(Cl)cccc2n1CC(=O)O | 1780
CCS(=O)(=O)c1ccc(Oc2c(C)n(CC(=O)O)c3ccc(C(F)(F)F)cc23)cc1 | 3980
Cc1c(S(=O)(=O)c2ccc(Cl)cc2)c2c(NS(C)(=O)=O)cccc2n1CC(=O)O | 63
COc1cccc(S(=O)(=O)c2c(C)n(CC(=O)O)c3ccc(C)cc23)c1 | 115
CC(=O)Nc1cccc2c1c(S(=O)(=O)c1ccc(Cl)cc1)c(C)n2CC(=O)O | 708

System: not listed separately
Assay: Intrinsic clearance in rat hepatocytes assessed as per 1 x 10^6 cells
Details: not given

Structure (SMILES) | hepatocyte CLint [µL/min/1e6 cells]
CNC(=O)c1cccc2c1c(Sc1ccc(Cl)cc1)c(C)n2CC(=O)O | < 3
Cc1ccc2c(c1)c(Sc1ccccc1Cl)c(C)n2CC(=O)O | 24
Cc1c(Sc2ccc(Cl)cc2)c2c(C#N)c(Cl)ccc2n1CC(=O)O | 6
Cc1c(Oc2ccc(Cl)cc2)c2cc(F)ccc2n1CC(=O)O | < 3
Cc1c(Sc2ccc(Cl)cc2)c2ccc(Cl)cc2n1CC(=O)O | 64
Cc1ccc2c(c1)c(Sc1ccc(S(C)(=O)=O)cc1)c(C)n2CC(=O)O | 7
Cc1c(Oc2ccc(Cl)cc2)c2c(NS(C)(=O)=O)cccc2n1CC(=O)O | 8
Cc1c(Sc2ccc(Cl)cc2)c2c(-c3cnccn3)cccc2n1CC(=O)O | 12
Cc1ccc2c(c1)c(Sc1cccc(Cl)c1)c(C)n2CC(=O)O | 31
CC(=O)Nc1ccc2c(c1)c(Sc1ccc(Cl)cc1)c(C)n2CC(=O)O | 8
Cc1c(Sc2ccc(Cl)cc2)c2ccc(S(C)(=O)=O)cc2n1CC(=O)O | < 3
Cc1c(Sc2ccc(Cl)cc2)c2cccc(Cl)c2n1CC(=O)O | 75
Cc1ccc2c(c1)c([S+]([O-])c1ccc(Cl)cc1)c(C)n2CC(=O)O (stereo unspecified) | < 5
Cc1c(Sc2ccc(Cl)cc2)c2c(-c3ccccc3)cccc2n1CC(=O)O | 25
COc1cccc(S(=O)(=O)c2c(C)n(CC(=O)O)c3ccc(C)cc23)c1 | 14
CC(=O)Nc1cccc2c1c(S(=O)(=O)c1ccc(Cl)cc1)c(C)n2CC(=O)O | < 1

System: not listed separately
Assay: Half life in Sprague-Dawley rat at 1 mg/kg, iv
Format: ADME, organism-based
Parameters: dose 1 mg/kg, route intravenous
Details: in vivo

Structure (SMILES) | half-life [h]
Cc1c(Oc2ccc(Cl)cc2)c2c(NS(C)(=O)=O)cccc2n1CC(=O)O | 1.4
CC(=O)Nc1cccc2c1c(S(=O)(=O)c1ccc(Cl)cc1)c(C)n2CC(=O)O | 0.9

Molecular target: not listed separately
Assay: Inhibition of human recombinant aldose reductase 2 after 15 mins by spectrophotometry analysis
Details: not given

Structure (SMILES) | IC50 [nM]
Cc1ccc2c(c1)c(Sc1ccccc1Cl)c(C)n2CC(=O)O | 11200
Cc1c(Sc2ccc(Cl)cc2)c2c(C#N)c(Cl)ccc2n1CC(=O)O | 4730
Cc1c(Sc2ccc(Cl)cc2)c2c(Cl)cccc2n1CC(=O)O | 5010
Cc1c(Sc2ccc(Cl)cc2)c2ccc(Cl)cc2n1CC(=O)O | 2000
Cc1ccc2c(c1)c(Sc1ccc(S(C)(=O)=O)cc1)c(C)n2CC(=O)O | > 10000
Cc1ccc2c(c1)c(S(=O)(=O)c1ccc(Cl)cc1)c(C)n2CC(=O)O | 6310
Cc1ccc2c(c1)c(Sc1cccc(Cl)c1)c(C)n2CC(=O)O | 3160
CCS(=O)(=O)c1ccc(Oc2c(C)n(CC(=O)O)c3ccc(C(F)(F)F)cc23)cc1 | > 10000
Cc1c(Sc2ccc(Cl)cc2)c2cccc(Cl)c2n1CC(=O)O | 11200
Cc1c(S(=O)(=O)c2ccc(Cl)cc2)c2c(NS(C)(=O)=O)cccc2n1CC(=O)O | > 5840
COc1cccc(S(=O)(=O)c2c(C)n(CC(=O)O)c3ccc(C)cc23)c1 | 724
CC(=O)Nc1cccc2c1c(S(=O)(=O)c1ccc(Cl)cc1)c(C)n2CC(=O)O | 4470

Molecular target: Cytochrome P450 2C9 (Homo sapiens, UniProt P11712)
Sequence (P11712 whole entry): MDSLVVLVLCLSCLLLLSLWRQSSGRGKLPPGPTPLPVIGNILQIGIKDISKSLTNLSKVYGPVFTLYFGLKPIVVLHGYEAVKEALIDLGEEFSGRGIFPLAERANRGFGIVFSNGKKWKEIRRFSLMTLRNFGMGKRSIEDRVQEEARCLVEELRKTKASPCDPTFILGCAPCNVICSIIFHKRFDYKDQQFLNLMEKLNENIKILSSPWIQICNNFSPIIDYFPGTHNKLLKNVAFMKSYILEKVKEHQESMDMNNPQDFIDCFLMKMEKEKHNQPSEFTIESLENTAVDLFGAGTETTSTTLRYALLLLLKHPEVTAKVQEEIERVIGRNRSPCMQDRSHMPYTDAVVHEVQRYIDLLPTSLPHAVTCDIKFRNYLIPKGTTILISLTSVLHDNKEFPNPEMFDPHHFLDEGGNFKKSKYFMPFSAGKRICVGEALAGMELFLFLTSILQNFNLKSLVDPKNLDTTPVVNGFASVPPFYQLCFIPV
Assay: Inhibition of CYP2C9
Format: ADME
Details: not given

Structure (SMILES) | IC50 [nM]
Cc1ccc2c(c1)c(Sc1ccc(S(C)(=O)=O)cc1)c(C)n2CC(=O)O | 5200

System: not listed separately
Assay: Clearance in Sprague-Dawley rat at 1 mg/kg, iv
Format: ADME, organism-based
Parameters: dose 1 mg/kg, route intravenous
Details: in vivo

Structure (SMILES) | clearance [mL/min/kg]
Cc1c(Oc2ccc(Cl)cc2)c2c(NS(C)(=O)=O)cccc2n1CC(=O)O | 20
CC(=O)Nc1cccc2c1c(S(=O)(=O)c1ccc(Cl)cc1)c(C)n2CC(=O)O | 4

System: not listed separately
Assay: Volume of distribution at steady state in Sprague-Dawley rat at 1 mg/kg, iv
Format: ADME, organism-based
Parameters: dose 1 mg/kg, route intravenous
Details: in vivo, read-out: Vdss

Structure (SMILES) | Vd [L/kg]
Cc1c(Oc2ccc(Cl)cc2)c2c(NS(C)(=O)=O)cccc2n1CC(=O)O | 1.7
CC(=O)Nc1cccc2c1c(S(=O)(=O)c1ccc(Cl)cc1)c(C)n2CC(=O)O | 0.2

Molecular target: T1, Prostaglandin D2 receptor 2
Assay: Displacement of [3H]PGD2 from human CRTH2 receptor
Details: not given
Outline: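 Radioligand binding with ³H-PGD₂ as the labelled ligand; IC₅₀ reported as mean of n >2 measurements.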

Structure (SMILES) | IC50 [nM]
CNC(=O)c1cccc2c1c(Sc1ccc(Cl)cc1)c(C)n2CC(=O)O | 45
Cc1ccc2c(c1)c(Sc1ccccc1Cl)c(C)n2CC(=O)O | 2.6
Cc1ccc2c(c1)c(Sc1ccccc1)c(C)n2CC(=O)O | 20
Cc1c(Sc2ccc(Cl)cc2)c2c(C#N)c(Cl)ccc2n1CC(=O)O | 6.1
Cc1c(Oc2ccc(Cl)cc2)c2cc(F)ccc2n1CC(=O)O | 5
Cc1c(Sc2ccc(Cl)cc2)c2c(Cl)cccc2n1CC(=O)O | 25
Cc1c(Sc2ccc(Cl)cc2)c2ccc(Cl)cc2n1CC(=O)O | 42
Cc1ccc2c(c1)c(Sc1ccc(S(C)(=O)=O)cc1)c(C)n2CC(=O)O | 1.4
Cc1c(Oc2ccc(Cl)cc2)c2c(NS(C)(=O)=O)cccc2n1CC(=O)O | 3.5
Cc1ccc2c(c1)c(S(=O)(=O)c1ccc(Cl)cc1)c(C)n2CC(=O)O | 26
Cc1c(Sc2ccc(Cl)cc2)c2c(-c3cnccn3)cccc2n1CC(=O)O | 0.6
Cc1c(Sc2ccc(Cl)cc2)c2c(Cl)nccc2n1CC(=O)O | 32
Cc1ccc2c(c1)c(Sc1cccc(Cl)c1)c(C)n2CC(=O)O | 3
CC(=O)Nc1ccc2c(c1)c(Sc1ccc(Cl)cc1)c(C)n2CC(=O)O | 56
Cc1c(Sc2ccc(Cl)cc2)c2ccc(S(C)(=O)=O)cc2n1CC(=O)O | 159
CCS(=O)(=O)c1ccc(Oc2c(C)n(CC(=O)O)c3ccc(C(F)(F)F)cc23)cc1 | 3.5
Cc1c(Sc2ccc(Cl)cc2)c2cccc(Cl)c2n1CC(=O)O | 60
Cc1c(S(=O)(=O)c2ccc(Cl)cc2)c2c(NS(C)(=O)=O)cccc2n1CC(=O)O | 7.9
Cc1ccc2c(c1)c([S+]([O-])c1ccc(Cl)cc1)c(C)n2CC(=O)O (stereo unspecified) | 1000
Cc1c(Sc2ccc(Cl)cc2)c2c(-c3ccccc3)cccc2n1CC(=O)O | 1
COc1cccc(S(=O)(=O)c2c(C)n(CC(=O)O)c3ccc(C)cc23)c1 | 71
CC(=O)Nc1cccc2c1c(S(=O)(=O)c1ccc(Cl)cc1)c(C)n2CC(=O)O | 7.1

System: not listed separately
Assay: Oral bioavailability in Sprague-Dawley rat at 3 mg/kg
Format: ADME, organism-based
Details: in vivo

Structure (SMILES) | bioavailability [%]
Cc1c(Oc2ccc(Cl)cc2)c2c(NS(C)(=O)=O)cccc2n1CC(=O)O | > 46
CC(=O)Nc1cccc2c1c(S(=O)(=O)c1ccc(Cl)cc1)c(C)n2CC(=O)O | < 10
